Test system: MCF7
Assay: Cytotoxicity against human MCF7 cells assessed as cell growth at 10 uM after 48 hrs by sulforhodamine B assay relative to control
Type: functional
Settings: MCF7, 48 h, read-out: Activity
Procedure, shortened: (§1)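 Adherent cells were grown in RPMI 1640 with 5% FBS and 2 mM L-glutamine, seeded at 5000–40 000 cells/well by doubling time, and held 24 h at 37 °C, 5% CO2 before drug. Time-zero plates were TCA-fixed. Compound in DMSO, single dose 10 μM, 48 h. Cells were fixed with cold TCA (final 10%, 60 min, 4 °C) and stained with 0.4% SRB. Bound dye was dissolved in 10 mM Tris base and read at 515 nm. Percent growth was derived from time-zero, control and treated absorbances.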

**Q.** For COc1ccc(-c2nc(N)nc3c(O)nccc23)cc1, which growth at 10 µM is on record?
**A.** 95.7%

**Q.** With Nc1nc(-c2ccc(Cl)cc2)c2ccnc(O)c2n1 as the compound, how does the growth at 10 µM read?
**A.** 94.1%

**Q.** For COc1ccc(Nc2nc(N)nc3c(O)nccc23)cc1, which growth at 10 µM is on record?
**A.** 79.7%

**Q.** Which growth at 10 µM does the source give for COc1nccc2c(Nc3ccc(Cl)cc3)nc(N)nc12 here?
**A.** 62.2%

**Q.** For Nc1nc(-c2ccccc2)c2ccnc(O)c2n1, which growth at 10 µM is on record?
**A.** 111%

**Q.** For COc1nccc2c(-c3ccccc3)nc(N)nc12, which growth at 10 µM is on record?
**A.** 96.5%

**Q.** With COc1ccc(-c2nc(N)nc3c(OC)nccc23)cc1 as the compound, how does the growth at 10 µM read?
**A.** 86.3%

**Q.** With COc1nccc2c(Sc3ccccc3)nc(N)nc12 as the compound, how does the growth at 10 µM read?
**A.** 91.9%

**Q.** For Nc1nc(Sc2ccccc2)c2ccnc(O)c2n1, which growth at 10 µM is on record?
**A.** 91.6%

**Q.** With Nc1nc(Nc2ccc(Cl)cc2)c2ccnc(O)c2n1 as the compound, how does the growth at 10 µM read?
**A.** 81%

**Q.** For Nc1nc(-c2cccc(F)c2)c2ccnc(O)c2n1, which growth at 10 µM is on record?
**A.** 83.3%

**Q.** Which growth at 10 µM does the source give for COc1nccc2c(Nc3ccccc3)nc(N)nc12 here?
**A.** 78.5%

**Q.** Which growth at 10 µM does the source give for COc1nccc2c(-c3ccc(Cl)cc3)nc(N)nc12 here?
**A.** 75.3%

**Q.** Which growth at 10 µM does the source give for COc1ccc(Nc2nc(N)nc3c(OC)nccc23)cc1 here?
**A.** 73%

**Q.** For Nc1nc(Nc2ccccc2)c2ccnc(O)c2n1, which growth at 10 µM is on record?
**A.** 80.8%

Test system: not listed separately
Assay: Cytotoxicity against human UO31 cells assessed as cell growth at 10 uM after 48 hrs by sulforhodamine B assay relative to control
Type: functional
Settings: UO-31, 48 h, read-out: Activity
Procedure, shortened: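 NCI-60 single-dose screen. Cells were grown in RPMI 1640 with 5% FBS and 2 mM L-glutamine, seeded at 5000–40 000 cells/well according to doubling time, and pre-incubated 24 h at 37 °C, 5% CO2. Time-zero plates were TCA-fixed at dosing. Compound in DMSO was given at 10 μM for 48 h. Cells were then fixed in cold TCA, stained with 0.4% SRB, solubilised in 10 mM Tris base and read at 515 nm. Growth % was calculated from time-zero, control and treated absorbances.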

**Q.** Which growth at 10 µM does the source give for COc1ccc(-c2nc(N)nc3c(O)nccc23)cc1 here?
**A.** 94.6%

**Q.** With Nc1nc(-c2ccc(Cl)cc2)c2ccnc(O)c2n1 as the compound, how does the growth at 10 µM read?
**A.** 96.9%

**Q.** With COc1ccc(Nc2nc(N)nc3c(O)nccc23)cc1 as the compound, how does the growth at 10 µM read?
**A.** 64.6%

**Q.** With COc1nccc2c(Nc3ccc(Cl)cc3)nc(N)nc12 as the compound, how does the growth at 10 µM read?
**A.** 42.9%

**Q.** With Nc1nc(-c2ccccc2)c2ccnc(O)c2n1 as the compound, how does the growth at 10 µM read?
**A.** 91.9%

**Q.** With COc1nccc2c(-c3ccccc3)nc(N)nc12 as the compound, how does the growth at 10 µM read?
**A.** 93.8%

**Q.** With COc1ccc(-c2nc(N)nc3c(OC)nccc23)cc1 as the compound, how does the growth at 10 µM read?
**A.** 108%

**Q.** For COc1nccc2c(Sc3ccccc3)nc(N)nc12, which growth at 10 µM is on record?
**A.** 75.3%

**Q.** Which growth at 10 µM does the source give for Nc1nc(Sc2ccccc2)c2ccnc(O)c2n1 here?
**A.** 86.8%

**Q.** Which growth at 10 µM does the source give for Nc1nc(Nc2ccc(Cl)cc2)c2ccnc(O)c2n1 here?
**A.** 54.5%

**Q.** For Nc1nc(-c2cccc(F)c2)c2ccnc(O)c2n1, which growth at 10 µM is on record?
**A.** 117%

**Q.** Which growth at 10 µM does the source give for COc1nccc2c(Nc3ccccc3)nc(N)nc12 here?
**A.** 88.3%

**Q.** For COc1nccc2c(-c3ccc(Cl)cc3)nc(N)nc12, which growth at 10 µM is on record?
**A.** 86.2%

**Q.** For COc1ccc(Nc2nc(N)nc3c(OC)nccc23)cc1, which growth at 10 µM is on record?
**A.** 57.7%

**Q.** Which growth at 10 µM does the source give for Nc1nc(Nc2ccccc2)c2ccnc(O)c2n1 here?
**A.** 73.7%

Test system: MDA-MB-468
Assay: Cytotoxicity against human MDA-MB-468 cells assessed as cell growth at 10 uM after 48 hrs by sulforhodamine B assay relative to control
Type: functional
Settings: MDA-MB-468, 48 h, read-out: Activity
Procedure, shortened: as §1

**Q.** For COc1ccc(-c2nc(N)nc3c(O)nccc23)cc1, which growth at 10 µM is on record?
**A.** 110%

**Q.** With Nc1nc(-c2ccc(Cl)cc2)c2ccnc(O)c2n1 as the compound, how does the growth at 10 µM read?
**A.** 108%

**Q.** Which growth at 10 µM does the source give for COc1ccc(Nc2nc(N)nc3c(O)nccc23)cc1 here?
**A.** 118%

**Q.** With COc1nccc2c(Nc3ccc(Cl)cc3)nc(N)nc12 as the compound, how does the growth at 10 µM read?
**A.** 60%

**Q.** Which growth at 10 µM does the source give for Nc1nc(-c2ccccc2)c2ccnc(O)c2n1 here?
**A.** 101%

**Q.** Which growth at 10 µM does the source give for COc1nccc2c(-c3ccccc3)nc(N)nc12 here?
**A.** 98.2%

**Q.** For COc1ccc(-c2nc(N)nc3c(OC)nccc23)cc1, which growth at 10 µM is on record?
**A.** 97.9%

**Q.** With COc1nccc2c(Sc3ccccc3)nc(N)nc12 as the compound, how does the growth at 10 µM read?
**A.** 112%

**Q.** Which growth at 10 µM does the source give for Nc1nc(Sc2ccccc2)c2ccnc(O)c2n1 here?
**A.** 120%

**Q.** Which growth at 10 µM does the source give for Nc1nc(Nc2ccc(Cl)cc2)c2ccnc(O)c2n1 here?
**A.** 135%

**Q.** With Nc1nc(-c2cccc(F)c2)c2ccnc(O)c2n1 as the compound, how does the growth at 10 µM read?
**A.** 107%

**Q.** With COc1nccc2c(Nc3ccccc3)nc(N)nc12 as the compound, how does the growth at 10 µM read?
**A.** 56.5%

**Q.** Which growth at 10 µM does the source give for COc1nccc2c(-c3ccc(Cl)cc3)nc(N)nc12 here?
**A.** 90.3%

**Q.** For COc1ccc(Nc2nc(N)nc3c(OC)nccc23)cc1, which growth at 10 µM is on record?
**A.** 76.3%

**Q.** Which growth at 10 µM does the source give for Nc1nc(Nc2ccccc2)c2ccnc(O)c2n1 here?
**A.** 126%
